The values that follow come from ChEMBL document CHEMBL2040707, “Fluorinated amino-derivatives of the sesquiterpene lactone, parthenolide, as (19)f NMR probes in deuterium-free environments” (2011).

Each structure is given as a SMILES string.

The assay relates to HL-60. The assay can be described thus: Antiproliferative activity against human HL60 cells after 72 hrs by MTT assay. As to conditions: HL-60, 72 h. Format: functional. A digest of the protocol:
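HL-60 cells from ATCC grown in phenol red-free RPMI-1640 with 10% FBS at 37 °C, 5% CO2. Seeded 5,000 cells/well, treated at ten concentrations in quadruplicate (final 0.5% DMSO; vehicle control 0.5% DMSO). After 72 h, MTT (2.5 mg/mL solution) added for 4 h, formazan dissolved in acidic isopropanol/Triton for 16 h, A570 read. GI50 set relative to a Day 0 density plate; 95% CI given.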
In general terms: Tetrazolium assays rely on reduction of a dye to a coloured formazan, in cell work by metabolically active cells.
The term GI50 denotes the concentration that inhibits growth by half. A word on the TGI: it is the concentration giving total growth inhibition. A higher TGI goes with less potent growth arrest. `C/C1=C/CC[C@@]2(C)O[C@@H]2[C@H]2OC(=O)[C@@H](CN3CCCCC3)[C@@H]2CC1` yielded a GI50 of 0.84 µM, an LC50 (concentration killing 50% of cells) of 10.1 µM and a TGI of 3.99 µM.

For `C/C1=C/CC[C@@]2(C)O[C@@H]2[C@H]2OC(=O)[C@@H](CN3CCCC(F)C3)[C@@H]2CC1` (stereo partly specified), the GI50 came to 1.13 µM and the TGI stood at 12.2 µM.

As for `C/C1=C/CC[C@@]2(C)O[C@@H]2[C@H]2OC(=O)[C@@H](CN3CCCC(F)(F)C3)[C@@H]2CC1`, growth was halved (GI50) at 16.9 µM. This counts as double-digit micromolar.

For the compound `C/C1=C/CC[C@@]2(C)O[C@@H]2[C@H]2OC(=O)[C@@H](CN3CCCC(C(F)(F)F)C3)[C@@H]2CC1` (stereo partly specified), halving of growth (GI50) required 1.69 µM, the LC50 (concentration killing 50% of cells) was 21.3 µM and total growth inhibition (TGI) required 7.29 µM.

Consider `C/C1=C/CC[C@@]2(C)O[C@@H]2[C@H]2OC(=O)[C@@H](CN3CCC(F)CC3)[C@@H]2CC1`, for which it took 1.77 µM to inhibit growth by half (GI50), the LC50 (concentration killing 50% of cells) stood at 8.07 µM and total growth inhibition (TGI) required 5.7 µM.

In turn, `C/C1=C\CC[C@@]2(C)O[C@@H]2[C@H]2OC(=O)[C@@H](CN3CCC(F)(F)CC3)[C@@H]2CC1` returned a GI50 of 0.69 µM, an LC50 (concentration killing 50% of cells) of 17.7 µM and a TGI of 5.58 µM.

With `C/C1=C/CC[C@@]2(C)O[C@@H]2[C@H]2OC(=O)[C@@H](CN3CCC(C(F)(F)F)CC3)[C@@H]2CC1`, the GI50 amounted to 1 µM, the LC50 (concentration killing 50% of cells) was 3.11 µM and net growth stopped (TGI) at 2.14 µM.

For the compound `C/C1=C/CC[C@@]2(C)O[C@@H]2[C@H]2OC(=O)[C@@H](CN3CCCC3)[C@@H]2CC1`, the concentration for 50% growth inhibition (GI50) amounted to 0.75 µM, the LC50 (concentration killing 50% of cells) turned out to be 2.54 µM and net growth stopped (TGI) at 1.74 µM.

For the compound `C/C1=C/CC[C@@]2(C)O[C@@H]2[C@H]2OC(=O)[C@@H](CN3CC[C@@H](F)C3)[C@@H]2CC1`, the GI50 was 0.58 µM, the LC50 (concentration killing 50% of cells) stood at 1.66 µM and the TGI was 1.18 µM.

As to `C/C1=C/CC[C@@]2(C)O[C@@H]2[C@H]2OC(=O)[C@@H](CN3CC[C@H](F)C3)[C@@H]2CC1`, the GI50 was found to be 24.7 µM and the TGI amounted to 46.2 µM.

`C/C1=C/CC[C@@]2(C)O[C@@H]2[C@H]2OC(=O)[C@@H](CN3CCC(F)(F)C3)[C@@H]2CC1`: the GI50 stood at 8.32 µM, the LC50 (concentration killing 50% of cells) amounted to 23.8 µM and the TGI came to 18.3 µM.

`C=C1C(=O)O[C@@H]2C3O[C@]3(C)CC/C=C(\C)CC[C@@H]12` (stereo partly specified) returned a GI50 of 0.52 µM and a TGI of 1.36 µM.
